Laboratory results taken from ChEMBL document CHEMBL1142205 (Antimicrob Agents Chemother, 2007).
Calls of active or inactive are those of the source. The rule behind the calls is not given here.

Legend:
Plasmodium falciparum [1] = test: Increase in intracellular reactive oxygen species in Plasmodium falciparum at 50 uM; type: functional, organism-based
Procedure, shortened: (§1)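 Parasitized cells preloaded with 50 μM DCFH-DA, 37°C, 30 min, washed, then exposed to drug for 4 h, alone or with mannitol (50 μM) or ascorbic acid plus reduced glutathione (1 mM each). Flow cytometry at ex 485/em 535 nm; ROS taken as mean fluorescence intensity. SD from three experiments.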

Plasmodium falciparum [2] = test: Growth inhibition of chloroquine-resistant Plasmodium falciparum 7G8 at 5 uM; type: functional, organism-based
Procedure, shortened: (§2)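 Sorbitol-synchronised ring-stage parasites were seeded at 0.5% parasitemia and 5% hematocrit in 24-well plates. […] Parasitemia was counted daily for 4 days on Giemsa-stained smears, as means of three replicate samples.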

Plasmodium falciparum [3] = test: Activity of GCN5 in Plasmodium falciparum assessed as increase in acetylation of H3-K9 and H3-K14 at 20 uM in presence of mannitol
Procedure, shortened: (§3)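 Unsynchronized 3D7 cultures exposed to 20 μM drug for 4 or 12 h (aliquots treated from 0 or 8 h, all harvested at 12 h), with or without 300 μM mannitol. Histones acid-extracted, equal amounts run on SDS-PAGE and immunoblotted with acetylation site-specific antibodies; anti-H4 as loading control.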

Plasmodium falciparum [4] = test: Growth restoration of Plasmodium falciparum at 50 uM with 400 uM mannitol; type: functional, organism-based
Procedure, shortened: (§4)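 Maturation assay: synchronized ring-stage parasites in 24-well plates with 50 μM drug and increasing mannitol concentrations. When control schizonts matured, schizonts per 5,000 red cells counted in each well.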

Plasmodium falciparum [5] = test: Growth inhibition of chloroquine-susceptible Plasmodium falciparum 3D7 at 5 uM; type: functional, organism-based
Procedure, shortened: (§5)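 Strain 3D7, sorbitol-synchronized rings, seeded at 0.5% parasitemia, 5% hematocrit in O+ erythrocytes, RPMI/Albumax medium, 37°C, 5% CO2/3% O2. Continuous exposure to 5 or 20 μM (or none); parasitemia counted daily for 4 days on Giemsa smears, three replicates per point.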

Plasmodium falciparum [6] = test: Pro-oxidant activity in Plasmodium falciparum as increased ROS; type: functional, organism-based; procedure, shortened: as §1
Plasmodium falciparum [7] = test: (§6) Antimalarial activity against chloroquine-susceptible Plasmodium falciparum D10; type: functional, organism-based
Procedure, shortened: (§7)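 Asexual P. falciparum cultured in human O+ erythrocytes at 37°C under 5% CO2/3% O2 and sorbitol-synchronised. Ring stages were set at 1% parasitemia and 5% hematocrit in low-hypoxanthine medium, in triplicate. […] Uninfected-RBC counts were subtracted and IC50/IC90 taken by linear regression with 95% CI.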

Plasmodium falciparum [8] = test: Inhibition of nuclear GCN5 in Plasmodium falciparum after 8 hrs by liquid HAT assay at 25 to 100 uM
Plasmodium falciparum [9] = test: Growth inhibition of chloroquine-susceptible Plasmodium falciparum 3D7 at 20 uM; type: functional, organism-based; procedure, shortened: as §5
Plasmodium falciparum [10] = test: Increase of Plasmodium falciparum 3D7 mitochondrial DNA damage by real-time PCR analysis; type: functional
Procedure, shortened: (§8)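 3D7 early trophozoites at 5% parasitemia and 5% hematocrit exposed to drug or DMSO for 6 h at 37°C. Genomic DNA by proteinase K/phenol-chloroform, quantified by dot blot; SYBR green real-time PCR on 1 ng DNA. Lesions derived from CT shift relative to control, control amplification efficiency set at 1.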

Plasmodium falciparum [11] = test: Increase of Plasmodium falciparum 3D7 nuclear DNA damage by real-time PCR analysis; type: functional; procedure, shortened: as §8
Plasmodium falciparum [12] = test: Inhibition of GCN5 in Plasmodium falciparum assessed as hyperacetylation of H3-K9 and H3-K14 at 20 uM after 12 hrs; details: 3D7, in the assay text read “hypoacetylation” for “hyperacetylation”; procedure, shortened: as §3
Plasmodium falciparum [13] = test: Decreased reactive oxygen species in Plasmodium falciparum with 1 mM ascorbic acid and 1 mM reduced glutathione; type: functional, organism-based; procedure, shortened: as §1
Plasmodium falciparum [14] = test: Decreased reactive oxygen species in Plasmodium falciparum with 50 uM mannitol; type: functional, organism-based; procedure, shortened: as §1
Plasmodium falciparum [15] = test: Restoration of nuclear GCN5 activity in Plasmodium falciparum at 50 uM in presence of 300 uM mannitol
Plasmodium falciparum [16] = test: Antimalarial activity against chloroquine-resistant Plasmodium falciparum 7G8; type: functional, organism-based; procedure, shortened: as §7
Plasmodium falciparum [17] = test: as §6; type: functional, organism-based; procedure, shortened: as §7; remark: listed apart in the source
Plasmodium falciparum [18] = test: Antimalarial activity against chloroquine-resistant Plasmodium falciparum Dd2; type: functional, organism-based; procedure, shortened: as §7
Plasmodium falciparum [19] = test: Restoration of nuclear GCN5 activity in Plasmodium falciparum at 50 uM in presence of 400 units/ml superoxide dismutase
Plasmodium falciparum [20] = test: Growth inhibition of chloroquine-resistant Plasmodium falciparum 7G8 at 20 uM; type: functional, organism-based; procedure, shortened: as §2
Plasmodium falciparum [21] = test: Increased DNA damage in Plasmodium falciparum after 12 hrs in TUNEL assay; type: functional, organism-based
Procedure, shortened: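 Ring-stage parasites exposed to 20 or 50 μM for 12 h, with or without 400 μM mannitol. Percoll-purified, fixed on poly-L-lysine slides, TUNEL with fluorescein-dUTP, propidium iodide counterstain. 300 cells scored per treatment for percent labeled; triplicate samples.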

Plasmodium falciparum [22] = test: Increased intracellular reactive oxygen species in Plasmodium falciparum at 1 uM; type: functional, organism-based; procedure, shortened: as §1
Plasmodium falciparum [23] = test: Inhibition of Plasmodium falciparum 3D7 recombinant GCN5 by HAT assay at 100 uM
Procedure, shortened: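 Recombinant PfGCN5 HAT domain (30 ng) with 1 μg bovine core histones preincubated ± drug in HAT buffer, 30°C, 10 min, then 0.1 μCi [3H]acetyl-CoA for 10 min. Half spotted on P-81 filters, washed at pH 9.2, scintillation counted; half resolved by SDS-PAGE/fluorography. DMSO solvent control; triplicates.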

Plasmodium falciparum [24] = test: Restoration of nuclear GCN5 activity in Plasmodium falciparum at 50 uM in presence of 5000 units/ml catalase
Plasmodium falciparum [25] = test: Growth restoration of Plasmodium falciparum at 50 uM with 300 uM mannitol; type: functional, organism-based; procedure, shortened: as §4
Plasmodium falciparum [26] = test: Growth arrest of Plasmodium falciparum at 50 uM; type: functional, organism-based; procedure, shortened: as §4

`COc1cc(/C=C/C(=O)CC(=O)/C=C/c2ccc(O)c(OC)c2)ccc1O` [CURCUMIN] was tested, and the Activity (Plasmodium falciparum [1]) was “Active”, the Activity (Plasmodium falciparum [2]) was “Active” and the Activity (Plasmodium falciparum [3]) was “Active”. The Activity (Plasmodium falciparum [4]) was “Active”, the Activity (Plasmodium falciparum [5]) was “Active” and the Activity (Plasmodium falciparum [6]) was “Dose-dependent effect”. The IC50 (Plasmodium falciparum [7]) was 22.9 µM, the IC90 (Plasmodium falciparum [7]) was 41.3 µM and the Activity (Plasmodium falciparum [8]) was “Active”. The Activity (Plasmodium falciparum [9]) was “Active”, the Activity (Plasmodium falciparum [10]) was “Active” and the Activity (Plasmodium falciparum [11]) was “Active”. The Activity (Plasmodium falciparum [12]) was “Active”, the Activity (Plasmodium falciparum [13]) was “Active” and the Activity (Plasmodium falciparum [14]) was “Active”. For the same compound, the Activity (Plasmodium falciparum [15]) was “Active”, the IC50 (Plasmodium falciparum [16]) was 29.6 µM and the IC90 (Plasmodium falciparum [16]) was 53.3 µM. For the same compound, the IC50 (Plasmodium falciparum [17]) was 22.9 µM, the IC90 (Plasmodium falciparum [17]) was 41.3 µM and the IC50 (Plasmodium falciparum [18]) was 27.4 µM. For the same compound, the IC90 (Plasmodium falciparum [18]) was 49.4 µM, the Activity (Plasmodium falciparum [19]) was “Active” and the Activity (Plasmodium falciparum [20]) was “Active”. For the same compound, the Activity (Plasmodium falciparum [21]) was “Active”, the Activity (Plasmodium falciparum [22]) was “Active” and the inhibition (Plasmodium falciparum [23]) was 95%. For the same compound, the Activity (Plasmodium falciparum [24]) was “Active”, the Activity (Plasmodium falciparum [25]) was “Active” and the Activity (Plasmodium falciparum [26]) was “Active”.
